18 compounds from ChEMBL document CHEMBL2401635, “Synthesis and biological properties of novel brefeldin A analogues” (J Med Chem, 2013) can be followed below.

One may read the GI50 as the concentration giving 50% growth inhibition. A high value points to lower sensitivity of the cells. The term TGI denotes the concentration giving total growth inhibition. For orientation: LD50 means the dose expected to kill half of the subjects tested. The low end stands for greater toxicity, the high end for lower toxicity.

The source made the active and inactive calls. No cut-off for these calls is given here. Bounds are passed on as bounds.

Data set [1] can be described thus: Cytostatic activity against human NCI60 cells by SRB assay. The settings on record: for CC50: read-out: LC50 (the source's name). Format: functional. Put shortly:
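NCI screen: single 10 μM dose first; active compounds then run at five concentrations on the same cell panel to give GI50, TGI and LC50, reported as averages over all cell lines; mean of two 5-dose tests, or one test where noted.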
(In SRB staining, fixed cells bind dye roughly in proportion to their protein.)

For data set [2], the system named is HeLa. The experiment in a line: Induction of golgi apparatus disassembly in human HeLa cells at 5 uM after 30 to 60 mins by confocal microscopic analysis. Format: functional, cell-based. In outline:
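HeLa cells in DMEM, 10% FBS, penicillin/streptomycin, 2 mM L-glutamine, exposed to 5 μM final compound at 37 °C for 30 or 60 min; fixed 4% paraformaldehyde 20 min, NH4Cl quench, 0.5% Triton X-100 permeabilization, 5% BSA block, anti-GM130 (cis Golgi) with Alexa 546 secondary; confocal imaging.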

For data set [3], the system named is HeLa. The experiment in a line: Induction of golgi apparatus disassembly in human HeLa cells at 5 uM incubated for 60 mins followed by compound washout measured after 2 hrs by confocal microscopic analysis. Format: functional, cell-based. Put shortly:
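Reassembly: HeLa cells given 5 μM final compound for 60 min at 37 °C, drug removed, then 2 h further in drug-free medium; fixed, anti-GM130 immunolabeled (paraformaldehyde fixation, Triton permeabilization, BSA block, Alexa 546 secondary) and examined by confocal microscopy; untreated medium controls.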

A further data set has as its system Nicotiana tabacum. As to the kind of experiment: Induction of morphological changes of golgi apparatus in tobacco mesophyll protoplast expressing Man1-RFP at 90 uM after 30 mins by confocal laser scanning microscopic analysis. Format: functional. In outline: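 Nicotiana tabacum cv. Petit Havana mesophyll protoplasts transiently expressing cis-Golgi marker Man1-RFP, treated 30 min with 90 μM compound (dissolved in DMSO) in half MS medium, untreated controls; observed by CLSM with 63× water-immersion objective.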

Data set [4] deals with Coxsackievirus B3. The experiment in a line: Antiviral activity against Coxsackievirus B3 infected in human HeLa R19 cells assessed as inhibition of viral replication at 0.5 uM after 7 hrs by luciferase reporter gene assay. Format: functional, organism-based. In outline:
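HeLa R19 subconfluent monolayers infected 30 min at 37 °C with Renilla luciferase-expressing CVB3 (RLuc-CVB3), MOI 0.1 CCID50; inoculum replaced by medium with compound (0.5, 5 or 50 μM final; 5 mM DMSO stock) or matched DMSO control. After 7 h, cells lysed and Renilla luciferase read as replication measure; triplicates normalized to mean of same-DMSO-dilution controls.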
(In general: Reporter assays use an easily measured gene product as a stand-in for the process of interest.)

The subject of data set [5] is Coxsackievirus B3. The experiment in a line: Antiviral activity against Coxsackievirus B3 infected in human HeLa R19 cells assessed as inhibition of viral replication at 5 to 50 uM after 7 hrs by luciferase reporter gene assay. Format: functional, organism-based. Put shortly:
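HeLa R19 subconfluent monolayers infected 30 min at 37 °C with Renilla luciferase-expressing CVB3, MOI 0.1 CCID50; virus replaced by medium with 0.5, 5 or 50 μM compound (5 mM DMSO stock) or matching DMSO. After 7 h, lysed and Renilla luciferase read; triplicates normalized to same-DMSO-dilution controls, shown as means ± SEM on log scale.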

Data set [6] in a line: Cytotoxicity against human HeLa R19 cells assessed as reduction of cell viability at 0.5 to 50 uM by MTS assay. Format: cell-based. The settings on record: hela r19, 50 µM. (In general: Tetrazolium dyes change colour on reduction, which living cells bring about.)
The next data set concerns Arabidopsis thaliana. As to the kind of experiment: Induction of morphological changes of golgi apparatus in Arabidopsis thaliana root cells expressing ST-YFP/VHAa1-RFP at 90 uM after 30 mins by confocal laser scanning microscopic analysis. Format: functional. In outline:
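Arabidopsis thaliana stably expressing VHAa1-RFP/N-ST-YFP grown from surface-sterilized seed on half-strength MS, 1% sucrose, 22 °C, 16 h days; roots treated 30 min with 90 μM compound (DMSO solution) in half MS medium, untreated controls; imaged by CLSM with 63× water-immersion objective.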

Data set [7] in a line: Toxicity in ip dosed mouse. Format: organism-based. The settings on record: in vivo.

`O=C1/C=C/[C@@H](O)[C@@H]2C[C@@H](O)C[C@H]2/C=C/CCC[C@H](CCc2ccc(C(F)(F)F)cc2)O1`: in data set [1], the GI50 was 0.212 µM, the concentration for total growth inhibition (TGI) amounted to 5.97 µM and the CC50 was 66.2 µM. In addition, the result with HeLa [2] was Active. In the data set with HeLa [3], the outcome was inactive. The outcome in the data set with Nicotiana tabacum was Active. The inhibition result in the data set on Coxsackievirus B3 [4] was “Active”. For the same compound, in the data set on Coxsackievirus B3 [5], the inhibition entry is “Active”. Besides, the Activity result in data set [6] was “Non-toxic”.
Regarding `C=C[C@H]1CCC/C=C/[C@@H]2C[C@H](O)C[C@H]2[C@H](O)/C=C/C(=O)O1`, in data set [1], the GI50 was found to be 0.0319 µM, total growth inhibition (TGI) required 4.91 µM and the CC50 amounted to 39 µM. In the data set on HeLa [2], the outcome was Active. Moreover, the outcome with Arabidopsis thaliana was Active. Further, the inhibition entry with Coxsackievirus B3 [5] is “Active”. The Activity result in data set [6] is “Non-toxic”.
`CC(=O)[C@H]1CCC/C=C/[C@@H]2C[C@H](O)C[C@H]2[C@H](O)/C=C/C(=O)O1`: in [1], the GI50 was determined as 0.594 µM, the TGI came to 13.3 µM and the CC50 worked out at 61.7 µM. Moreover, the inhibition result with Coxsackievirus B3 [5] was “Active”. Also, the Activity entry in data set [6] was “Non-toxic”.
Regarding `CC[C@H]1CCC/C=C/[C@@H]2C[C@H](O)C[C@H]2[C@H](O)/C=C/C(=O)O1`, in data set [1], halving of growth (GI50) required 0.0446 µM, the TGI stood at 5.82 µM and the CC50 was determined as 35.8 µM. Moreover, in the data set on Arabidopsis thaliana, the outcome was Active.
Take `O=C1/C=C/[C@@H](O)[C@@H]2C[C@@H](O)C[C@H]2/C=C/CCC[C@H](CCc2cccc3ccccc23)O1`: in data set [1], it took 0.0739 µM to inhibit growth by half (GI50), net growth stopped (TGI) at 2.28 µM and the CC50 is 25.1 µM. Also, in the data set with HeLa [3], the result was inactive. Besides, the inhibition entry with Coxsackievirus B3 [5] was “Active”. The Activity entry in [6] is recorded as “Non-toxic”.
For `O=C1/C=C/[C@@H](O)[C@@H]2C[C@@H](O)C[C@H]2/C=C/CCCCO1`, in data set [1], the GI50 is 0.631 µM, the TGI came out at 20.9 µM and the CC50 was 69.2 µM.
The like results for `C=C[C@@H]1CCC/C=C/[C@@H]2C[C@H](O)C[C@H]2[C@H](O)/C=C/C(=O)O1` were, in that order, 0.631 µM, 17.8 µM and 66.3 µM.
For the compound `O=C1/C=C/[C@@H](O)[C@@H]2C[C@@H](O)C[C@H]2/C=C/CCC[C@H](CCc2ccc(F)cc2)O1`, in the data set on Coxsackievirus B3 [5], the inhibition entry was “Active”. Also, in [6], the Activity entry was “Non-toxic”.
Take `Nc1ccc(CC[C@H]2CCC/C=C/[C@@H]3C[C@H](O)C[C@H]3[C@H](O)/C=C/C(=O)O2)cc1`: in data set [1], the GI50 stood at 0.0343 µM, the concentration for total growth inhibition (TGI) came to 2.68 µM and the CC50 was determined as 56.3 µM.
For the compound `CC(=O)Nc1ccc(CC[C@H]2CCC/C=C/[C@@H]3C[C@H](O)C[C@H]3[C@H](O)/C=C/C(=O)O2)cc1`, in data set [1], the GI50 turned out to be 0.152 µM, the TGI came out at 5.7 µM and the CC50 came to 51.6 µM. Also, the outcome in the data set with Nicotiana tabacum was Active. Further, the inhibition entry in the data set on Coxsackievirus B3 [5] is “Active”. In data set [6], the Activity result is “Non-toxic”.
On to `O=C1/C=C/[C@@H](O)[C@@H]2C[C@@H](O)C[C@H]2/C=C/CCC[C@H](CCO)O1`, for which, in data set [1], the GI50 came to 0.178 µM, the concentration for total growth inhibition (TGI) worked out at 7.69 µM and the CC50 is 47.6 µM. The inhibition entry in the data set on Coxsackievirus B3 [5] was “Active”. Moreover, the Activity entry in [6] is “Non-toxic”.
For the compound `O=C1/C=C/[C@@H](O)[C@@H]2C[C@@H](O)C[C@H]2/C=C/CCC[C@H](CCc2ccc3cccnc3c2)O1`, in data set [1], the 50% growth inhibitory concentration (GI50) was found to be 0.262 µM, the TGI was determined as 7.61 µM and the CC50 turned out to be 63.9 µM. Also, the outcome in the data set with Nicotiana tabacum was Active.
Take `O=C1/C=C/[C@@H](O)[C@@H]2C[C@@H](O)C[C@H]2/C=C/CCC[C@H](CCOCc2ccccc2)O1`: in data set [1], the GI50 came to 0.0809 µM, net growth stopped (TGI) at 5.05 µM and the CC50 was determined as 35.5 µM. The inhibition result in the data set on Coxsackievirus B3 [5] was “Active”. Also, in data set [6], the Activity result is “Non-toxic”.
Turning to `O=C1/C=C/[C@@H](O)[C@@H]2C[C@@H](O)C[C@H]2/C=C/CCC[C@H](CO)O1`, in data set [1], it took 2.57 µM to inhibit growth by half (GI50), the total growth inhibition concentration (TGI) is 38 µM and the CC50 is 85.1 µM.
Consider `COCC[C@H]1CCC/C=C/[C@@H]2C[C@H](O)C[C@H]2[C@H](O)/C=C/C(=O)O1`, for which, in [1], the GI50 turned out to be 0.0902 µM, the TGI was found to be 5.78 µM and the CC50 was 42.3 µM. For the same compound, the inhibition entry with Coxsackievirus B3 [5] was “Active”. Also, the Activity result in data set [6] is “Non-toxic”.
Turning to `O=C1/C=C/[C@@H](O)[C@@H]2C[C@@H](O)C[C@H]2/C=C/CCC[C@H](C(F)(F)F)O1`, in data set [1], it took 0.321 µM to inhibit growth by half (GI50), total growth inhibition (TGI) required 5.49 µM and the CC50 came to 48.2 µM.
Regarding `O=C1/C=C/[C@@H](O)[C@@H]2C[C@@H](O)C[C@H]2/C=C/CCC[C@H](CCc2ccccc2)O1`, in [1], growth was halved (GI50) at 0.0299 µM, the TGI was 2.04 µM and the CC50 worked out at 40 µM. Moreover, in the data set on HeLa [3], the outcome was inactive. Moreover, the outcome in the data set on Nicotiana tabacum was Active. In addition, the inhibition entry in the data set with Coxsackievirus B3 [5] was “Active”. Besides, in data set [6], the Activity entry was “Non-toxic”.
`C[C@H]1CCC/C=C/[C@@H]2C[C@H](O)C[C@H]2[C@H](O)/C=C/C(=O)O1` [BREFELDIN A] displayed a GI50 in data set [1] of 0.0206 µM. The compound further registered a TGI in data set [1] of 3.48 µM. The CC50 in [1] was 52.6 µM. In addition, the result with HeLa [2], with Arabidopsis thaliana and in the data set on Nicotiana tabacum was Active. In [7], the LD50 is above 200 mg/kg. In addition, in the data set on HeLa [3], the outcome was inactive. Moreover, the inhibition entry in the data set with Coxsackievirus B3 [4] and in the data set on Coxsackievirus B3 [5] was “Active” throughout. The Activity result in [6] is recorded as “Non-toxic”.
